The compounds below were run on T-cell (assay: Selectivity index, ratio of CC50 for lymph node T cell to IC50 for lymph node T cell).
Type: functional

Structure (SMILES)	Ratio CC50/IC50
C/C=C/C[C@@H](C)[C@@H](O)[C@H]1C(=O)N[C@@H](CC)C(=O)N(C)CC(=O)N(C)[C@@H](CC(C)C)C(=O)N[C@@H](C(C)C)C(=O)N(C)[C@@H](CC(C)C)C(=O)N[C@@H](C)C(=O)N[C@H](C)C(=O)N(C)[C@@H](CC(C)C)C(=O)N(C)[C@@H](CC(C)C)C(=O)N(C)[C@@H](C(C)C)C(=O)N1C [CYCLOSPORINE]	196.86

These compounds were tested against Phosphatidylinositol 4,5-bisphosphate 3-kinase catalytic subunit gamma isoform (Homo sapiens, UniProt P48736) (assay: Inhibition of PI3Kgamma after 4 hrs).
Chain of Phosphatidylinositol 4,5-bisphosphate 3-kinase catalytic subunit gamma isoform (P48736 whole entry, canonical isoform): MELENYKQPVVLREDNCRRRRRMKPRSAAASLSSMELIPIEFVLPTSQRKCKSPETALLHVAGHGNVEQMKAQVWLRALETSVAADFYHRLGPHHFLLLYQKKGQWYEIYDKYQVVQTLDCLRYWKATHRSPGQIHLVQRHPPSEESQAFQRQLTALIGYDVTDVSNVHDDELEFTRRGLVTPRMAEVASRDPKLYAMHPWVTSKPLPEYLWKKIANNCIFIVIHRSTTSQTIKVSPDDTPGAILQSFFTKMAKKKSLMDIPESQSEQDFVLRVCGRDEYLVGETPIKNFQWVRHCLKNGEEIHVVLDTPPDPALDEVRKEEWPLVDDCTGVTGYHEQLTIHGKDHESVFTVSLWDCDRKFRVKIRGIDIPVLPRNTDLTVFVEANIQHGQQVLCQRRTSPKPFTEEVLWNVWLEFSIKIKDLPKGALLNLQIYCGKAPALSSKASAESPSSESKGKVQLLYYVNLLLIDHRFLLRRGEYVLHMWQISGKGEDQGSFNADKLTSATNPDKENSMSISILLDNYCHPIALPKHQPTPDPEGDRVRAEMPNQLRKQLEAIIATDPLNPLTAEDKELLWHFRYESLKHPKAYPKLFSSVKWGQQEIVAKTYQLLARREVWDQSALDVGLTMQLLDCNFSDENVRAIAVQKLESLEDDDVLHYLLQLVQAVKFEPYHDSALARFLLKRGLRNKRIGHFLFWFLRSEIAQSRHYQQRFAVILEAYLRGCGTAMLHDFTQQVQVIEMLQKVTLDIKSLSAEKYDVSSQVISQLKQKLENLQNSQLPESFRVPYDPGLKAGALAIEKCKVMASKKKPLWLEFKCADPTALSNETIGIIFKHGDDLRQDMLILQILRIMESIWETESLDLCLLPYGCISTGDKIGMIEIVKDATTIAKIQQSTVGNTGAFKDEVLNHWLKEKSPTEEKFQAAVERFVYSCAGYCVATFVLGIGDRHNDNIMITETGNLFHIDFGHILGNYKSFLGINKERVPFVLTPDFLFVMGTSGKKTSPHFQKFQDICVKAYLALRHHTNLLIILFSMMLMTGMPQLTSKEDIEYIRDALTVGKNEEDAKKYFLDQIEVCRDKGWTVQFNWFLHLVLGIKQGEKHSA
How it was run: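 Recombinant PI3Kγ incubated 4 h at room temperature with or without compound at final concentrations of 3, 10, 30 and 50 μM.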

Structure (SMILES)	IC50 [µM]
CC(=O)Oc1ccccc1C1OC(c2ccc3c(c2)OCCO3)=NN1C(C)=O (stereo unspecified)	2.06
CC(=O)Oc1ccc(Cl)cc1C1OC(c2ccc3c(c2)OCCO3)=NN1C(C)=O (stereo unspecified)	0.98
CC(=O)Oc1ccc(Br)cc1C1OC(c2ccc3c(c2)OCCO3)=NN1C(C)=O (stereo unspecified)	1.31
CC(=O)Oc1c(Cl)cc(Cl)cc1C1OC(c2ccc3c(c2)OCCO3)=NN1C(C)=O (stereo unspecified)	1.75
CC(=O)Oc1c(Br)cc(Br)cc1C1OC(c2ccc3c(c2)OCCO3)=NN1C(C)=O (stereo unspecified)	1.98
